T cruzi HTS = inhibitors of intracellular Trypanosoma cruzi, primary screen, cell-based, plate reader, single point, set 2. actives 4.9% (n = 22,000). AID 651903, 2012. intracellular Trypanosoma cruzi in host cells. activity score (inhibition), % at 5.01 µM; in the data active = activity score above about 55%;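 note: parasites and compound incubated about four days before reading; 0% = median of neutral control wells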
INS-1E ATP HTS = protection of INS-1E cells from cytokine death, primary screen, ATP luminescence, single point | protection from cytokine-induced ATP loss, % at 10 µM | AID 488910, 2010 | actives 0.1% (n = 20,000) | INS-1E cytokine-induced death, 48 h; normalised: neutral wells 0, positive control 100;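 active = mean replicate protection from cytokine-induced ATP loss at least 50% and at least 75% of replicates each reaching 50%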
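Assay system: INS-1E rat cells / Quantity: 8000 cells per well / Medium: RPMI without phenol red, 5% FBS / Probe or stimulus: three-cytokine cocktail (IFN-γ, TNF-α, IL-1β) / Dosing: one compound concentration, pin transfer / Timing: 48 h co-treatment, 10 min post-lysis read / Technique: CellTiter-Glo luminescence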
A1 apoptosis 2 = A1 inhibitors via caspase activation, primary screen, cell-based, luminescence, HTS, two replicates; AID 2465, 2010; 24,000 tested, under 10 active; caspase activation, % (no concentration beside the values); MEF A1-2A-BIM cells, caspase-Glo luminescence, 3 h; percent of clofoctol response, DMSO zero; in the data active = caspase activation above about 5.9%
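Evaluation: Caspase-3/7 activity from luminescence increase | Assay system: A1-2A-BIM mouse embryonic fibroblasts | Quantity: 2500 MEF cells/well | Medium: RPMI-1640 plus 10% FBS | Detection: Caspase-Glo 3/7 luminescence, 1 h at room temperature | Dosing: 50 nL compound per well, pinned | Timing: Cells settled overnight, compound exposure 3 h at 37 °C, 5% CO2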
An asterisk follows results filed as active; nt = no result given. This is one part of a sample in which hits are shown more often than they occur.

SMILES | T cruzi HTS | INS-1E ATP HTS | A1 apoptosis 2
C[C@@H]1CN([C@@H](C)CO)C(=O)Cc2cc(NC(=O)Cc3cn(C)c4ccccc34)ccc2O[C@@H]1CN(C)Cc1ccccc1 | 21 | -16 | -1
Cc1cc(C(=O)Nc2cccc3c2O[C@H](CN(C)Cc2ccc(C(F)(F)F)cc2)[C@H](C)CN([C@@H](C)CO)C3=O)n(C)n1 | -4 | -3 | -2
C[C@@H]1CN([C@H](C)CO)C(=O)c2cccc(NC(=O)CCCCCC(=O)Nc3ccccc3N)c2O[C@@H]1CN(C)Cc1ccc(Cl)c(Cl)c1 | 61* | 3 | nt
O=C(Nc1ccccc1)c1ccc(CNc2nccc(-c3cccnc3)n2)cc1 | nt | nt | 0
C[C@H](CO)N1C[C@H](C)[C@H](CN(C)Cc2ccc(C(=O)Nc3ccccc3N)cc2)Oc2ccc(NC(=O)Nc3ccc4c(c3)OCO4)cc2CC1=O | 67* | 48 | nt
O=C(NO)c1cccc(C(=O)N/N=C/c2cn(S(=O)(=O)c3ccccc3)c3ccccc23)c1 | 3 | 9 | -1
C[C@H]1CN([C@@H](C)CO)C(=O)c2cccc(NC(=O)Nc3cccc4ccccc34)c2O[C@H]1CN(C)C(=O)Nc1ccc(C(F)(F)F)cc1 | 63* | -29 | 1
C[C@H](CO)N1C[C@H](C)[C@H](CN(C)S(=O)(=O)c2cccc(F)c2)Oc2ncc(C#Cc3ccccc3)cc2C1=O | 51 | nt | 0
C[C@H]1CN([C@@H](C)CO)C(=O)Cc2cc(NC(=O)Nc3cccc4ccccc34)ccc2O[C@@H]1CN(C)Cc1ccc(C(=O)Nc2ccccc2N)cc1 | 38 | -14 | -2
COC(=O)CCCCCCC(=O)N/N=C/c1ccc(C(F)(F)F)cc1 | -13 | 14 | nt
C[C@H]1CN([C@@H](C)CO)C(=O)c2cc(NS(=O)(=O)c3ccccc3)ccc2O[C@H]1CN(C)Cc1ccc(Cl)c(Cl)c1 | 52* | nt | -1
C[C@H]1CN([C@@H](C)CO)C(=O)c2cccc(NC(=O)c3ccc(-c4nccs4)cc3)c2O[C@H]1CN(C)Cc1ccc(Oc2ccccc2)cc1 | 41 | -24 | -2
Cc1ccc(S(=O)(=O)N(C)C[C@H]2Oc3ccc(NC(=O)Nc4ccc(C(F)(F)F)cc4)cc3CC(=O)N([C@@H](C)CO)C[C@H]2C)cc1 | 58* | -36 | 1
C[C@@H]1CCCCO[C@H](CN(C)C)[C@H](C)CN([C@H](C)CO)C(=O)c2cc(NS(=O)(=O)c3ccc(Cl)cc3)ccc2O1 | nt | nt | 0
Cc1cccc(CN(C)C[C@@H]2Oc3ncc(-c4ccc(F)cc4)cc3C(=O)N([C@H](C)CO)C[C@@H]2C)c1 | 34 | nt | nt
C[C@@H]1CN([C@@H](C)CO)C(=O)c2cc(NC(=O)Nc3cccc4ccccc34)ccc2O[C@@H]1CN(C)Cc1ccc(Cl)c(Cl)c1 | 52 | nt | nt
O=C(CCCCCCC(=O)Nc1ccccc1O)N/N=C/c1c(O)ccc2ccccc12 | 38 | 7 | nt
C[C@@H]1CN([C@@H](C)CO)C(=O)c2cc(NC(=O)CCN3CCOCC3)ccc2O[C@H]1CN(C)S(=O)(=O)c1cn(C)cn1 | -22 | 5 | 1
CC1=C(C/C=N/NC(=O)CCCCCC(=O)NO)C(C)(C)CCC1 | nt | nt | 1
CC(C)(C)OC(=O)NC1(/C=N/NC(=O)CCCCCC(=O)O)CCCC1 | -15 | 4 | 0
COc1ccc(S(=O)(=O)N(C)C[C@@H]2Oc3ncc(C#Cc4ccc(C(F)(F)F)cc4)cc3C(=O)N([C@H](C)CO)C[C@@H]2C)cc1 | 82* | -4 | nt
Cc1cc(C(=O)Nc2cccc3c2O[C@@H](CN(C)Cc2ccc(C(=O)Nc4ccccc4N)cc2)[C@@H](C)CN([C@H](C)CO)C3=O)n(C)n1 | 54 | -15 | nt
COc1ccc(NC(=O)Nc2ccc3c(c2)CC(=O)N([C@@H](C)CO)C[C@H](C)[C@H](CN(C)Cc2ccc(-c4ccccc4)cc2)O3)cc1 | 71* | -65 | -1
COc1ccc(NC(=O)Nc2ccc3c(c2)C(=O)N([C@@H](C)CO)C[C@@H](C)[C@H](CN(C)Cc2ccc(C(=O)O)cc2)O3)cc1 | 1 | 2 | 1
O=C1O[C@H](c2ccccc2)[C@H](c2ccccc2)N2[C@H]1[C@@H](C(=O)O)[C@]1(C(=O)Nc3ccc(C#CC4(O)CCCCCC4)cc31)[C@H]2c1ccc(O)cc1 | nt | nt | 0
SMILES | T cruzi HTS | INS-1E ATP HTS | A1 apoptosis 2
C[C@H](CO)N1C[C@H](C)[C@H](CN(C)C(=O)Nc2ccc(F)cc2)Oc2c(NC(=O)c3ccncc3)cccc2C1=O | 81* | 2 | nt
C[C@@H]1CN([C@H](C)CO)C(=O)c2cc(NS(=O)(=O)c3ccc(F)cc3)ccc2O[C@@H](C)CCCCO[C@H]1CN(C)Cc1ccc(C(F)(F)F)cc1 | nt | nt | 2
O=C(CCCCCC(=O)NN=C1CCCCCCC1)NO | nt | nt | 0
C[C@@H]1CN([C@H](C)CO)C(=O)Cc2cc(NC(=O)Cc3ccccc3)ccc2O[C@@H]1CN(C)Cc1ccc(-c2ccccc2)cc1 | 72* | -62 | 1
O=C(CCCCCCC(=O)Nc1ccccc1O)N/N=C/[C@@H](O)[C@H](O)[C@H](O)CO | -1 | -3 | 1
COc1ccc(NC(=O)Nc2ccc3c(c2)CC(=O)N([C@@H](C)CO)C[C@H](C)[C@H](CN(C)Cc2ccc(Cl)c(Cl)c2)O3)cc1 | 64* | -45 | nt
C[C@H]1CN([C@@H](C)CO)C(=O)Cc2cc(NS(=O)(=O)c3ccc(Cl)cc3)ccc2O[C@@H]1CN(C)Cc1ccncc1 | -27 | 14 | 0
CNC[C@H]1Oc2ccc(NC(=O)NC(C)C)cc2CC(=O)N([C@H](C)CO)C[C@@H]1C | nt | nt | 1
C[C@H]1CN([C@@H](C)CO)C(=O)c2cccc(NC(=O)Nc3cccc4ccccc34)c2O[C@H]1CN(C)Cc1ccc2c(c1)OCO2 | 65* | -16 | -1
COc1ccc(NC(=O)Nc2ccc3c(c2)CC(=O)N([C@H](C)CO)C[C@@H](C)[C@@H](CN(C)Cc2ccc(-c4ccccc4)cc2)O3)cc1 | 72* | -10 | nt
COc1ccc(NC(=O)Nc2ccc3c(c2)CC(=O)N([C@H](C)CO)C[C@@H](C)[C@@H](CN(C)Cc2ccc(Cl)c(Cl)c2)O3)cc1 | 74* | -53 | 2
CC(C)NC(=O)Nc1ccc2c(c1)C(=O)N([C@@H](C)CO)C[C@H](C)[C@@H](CN(C)Cc1ccc(C(=O)Nc3ccccc3N)cc1)O2 | 58* | -15 | nt
C[C@H](CO)N1C[C@H](C)[C@@H](CN(C)Cc2ccc(Oc3ccccc3)cc2)Oc2c(NC(=O)CCCCCC(=O)Nc3ccccc3N)cccc2C1=O | nt | nt | 0
Cc1nnc(Sc2ccc(/C=N/NC(=O)CCCCCCC(=O)NO)o2)n1C | nt | nt | 1
C[C@@H]1CN([C@H](C)CO)C(=O)Cc2cc(NC(=O)Nc3ccc(C(F)(F)F)cc3)ccc2O[C@@H]1CN(C)Cc1ccc2c(c1)OCO2 | 62* | -59 | 0
COc1ccc(CN(C)C[C@@H]2Oc3ccc(NS(=O)(=O)c4ccc(C)cc4)cc3CC(=O)N([C@@H](C)CO)C[C@@H]2C)cc1 | 46 | -1 | 0
C[C@H](CO)N1C[C@H](C)[C@H](CN(C)S(=O)(=O)c2ccc(F)cc2)Oc2ccc(NC(=O)Nc3ccc(F)cc3)cc2CC1=O | 23 | -7 | -1
